Consider 40 compounds from PubChem BioAssay.

The structures appear in SMILES notation. Active and inactive are the calls of the source.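 The calls were made as follows, unless noted: active = mean duplicate potentiation above the buffer control mean plus 5 SD of buffer wells; inactive = the rest.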

Sequence of Potassium voltage-gated channel subfamily KQT member 1 (Homo sapiens) (P51787 whole entry, looked up): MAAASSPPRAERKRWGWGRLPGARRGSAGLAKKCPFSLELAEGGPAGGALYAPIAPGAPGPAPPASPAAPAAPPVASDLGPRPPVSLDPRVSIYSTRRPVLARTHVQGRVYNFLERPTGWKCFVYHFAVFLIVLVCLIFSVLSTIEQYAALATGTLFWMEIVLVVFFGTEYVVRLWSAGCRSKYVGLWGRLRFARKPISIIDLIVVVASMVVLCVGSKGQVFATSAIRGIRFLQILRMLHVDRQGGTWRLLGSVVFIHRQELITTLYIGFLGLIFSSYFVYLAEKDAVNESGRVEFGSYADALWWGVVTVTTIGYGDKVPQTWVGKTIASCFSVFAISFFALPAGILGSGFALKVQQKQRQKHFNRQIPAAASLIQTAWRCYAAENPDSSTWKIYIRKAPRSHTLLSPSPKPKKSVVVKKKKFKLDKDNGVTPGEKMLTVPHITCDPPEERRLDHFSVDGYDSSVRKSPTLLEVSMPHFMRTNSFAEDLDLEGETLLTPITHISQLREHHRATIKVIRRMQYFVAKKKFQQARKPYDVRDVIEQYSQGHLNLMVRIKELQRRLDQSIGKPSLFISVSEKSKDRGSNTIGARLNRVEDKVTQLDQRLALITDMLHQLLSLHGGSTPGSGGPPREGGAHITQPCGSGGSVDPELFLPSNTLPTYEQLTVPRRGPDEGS

In the first assay the target is Potassium voltage-gated channel subfamily KQT member 2 (Rattus norvegicus) (UniProt O88943). The assay is described as follows: KCNQ2 thallium flux enhancement – KCNQ2-CHO-K1 cells, selectivity assay for KCNQ1 potentiator project (AID 493009).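 Also: assay conditions were tuned for KCNQ1 rather than KCNQ2 modulators; signal is max minus min fluorescence divided by baseline after thallium stimulus.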 Particulars: FluxOR thallium flux fluorescence, at 10 µM; active compounds read high, scaled: buffer 0, activator control 100.
Sequence of Potassium voltage-gated channel subfamily KQT member 2 (Rattus norvegicus) (O88943 whole entry, looked up): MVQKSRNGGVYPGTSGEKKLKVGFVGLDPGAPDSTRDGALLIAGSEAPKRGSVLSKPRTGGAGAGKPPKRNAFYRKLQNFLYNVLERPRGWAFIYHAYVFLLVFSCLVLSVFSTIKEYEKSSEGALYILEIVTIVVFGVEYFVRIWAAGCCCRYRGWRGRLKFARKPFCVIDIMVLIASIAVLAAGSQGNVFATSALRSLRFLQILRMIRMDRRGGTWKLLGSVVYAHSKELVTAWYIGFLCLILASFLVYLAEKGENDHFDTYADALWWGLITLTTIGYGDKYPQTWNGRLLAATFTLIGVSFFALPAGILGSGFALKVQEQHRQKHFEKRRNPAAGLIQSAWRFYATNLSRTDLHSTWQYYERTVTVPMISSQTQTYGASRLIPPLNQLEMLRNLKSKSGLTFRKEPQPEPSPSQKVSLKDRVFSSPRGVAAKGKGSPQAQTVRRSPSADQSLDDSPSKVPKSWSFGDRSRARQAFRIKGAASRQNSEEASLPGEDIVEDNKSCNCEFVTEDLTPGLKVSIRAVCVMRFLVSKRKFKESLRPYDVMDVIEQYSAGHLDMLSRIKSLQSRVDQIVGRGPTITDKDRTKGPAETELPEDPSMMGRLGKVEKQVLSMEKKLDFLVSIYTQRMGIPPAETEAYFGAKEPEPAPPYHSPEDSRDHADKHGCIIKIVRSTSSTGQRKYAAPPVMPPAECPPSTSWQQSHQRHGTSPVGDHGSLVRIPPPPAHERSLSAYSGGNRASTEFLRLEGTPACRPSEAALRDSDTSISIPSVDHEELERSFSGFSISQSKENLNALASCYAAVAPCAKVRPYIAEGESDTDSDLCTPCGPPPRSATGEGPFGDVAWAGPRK
For `S=c1nc(C2CCCCC2)n(-c2ccccc2)[nH]1`, the potentiation is 362% (active).

Consider `Cc1cccc(NC(=S)NC(=O)c2ccc(Br)o2)c1C`, for which the result was inactive.

Take `CC(C)CSC1=NSC2=NC(=O)/C(=C\c3cccs3)C(=N)N12`: the result was inactive.

Turning to `Cc1ccc(C2=NOC(=O)/C2=C\C=C\c2ccccc2)cc1`, the result was inactive.

As for `O=C(Cn1c(C(F)(F)F)nc2ccccc21)N=Nc1c(O)[nH]c2ccc(Br)cc12`, the outcome was inactive.

Take `Cc1ccccc1C(=O)c1c[nH]c(C(=O)N2CCN(c3ccccc3F)CC2)c1`: the outcome was inactive.

As for `COc1cccc(OCC(=O)NNC(=O)C(=O)Nc2cccc(C)c2)c1`, the potentiation is 224% (active).

Take `COC(=O)c1ccsc1NC(=O)CN1CCN(Cc2ccc3c(c2)OCO3)CC1`: the result was inactive.

On to `Cc1sc2nc(CN3CCOCC3)[nH]c(=S)c2c1C`, for which the potentiation is 292% (active).

`COc1cccc(C(=O)COc2ccc(NC(=O)c3ccccc3)cc2)c1`: the outcome was inactive.

With `CCCC(=O)Nc1cc(Cl)ccc1N1CCN(C(=O)CC)CC1`, the outcome was inactive.

Regarding `CCOC(=O)CC1=NS(=O)(=O)c2ccccc2N1`, the outcome was inactive.

For the compound `O=C(CSc1ccc2ccccc2n1)Nc1ccc(N2CCOCC2)cc1`, the result was inactive.

Regarding `CCCn1c(SCN2C(=O)c3ccccc3C2=O)nc2cc(Cl)ccc2c1=O`, the potentiation was 196% (active).

For `CCC1(c2ccc(Cl)cc2)NC(=S)N(c2ccc(C)c(C)c2)N1` (stereo not given), the potentiation was 550% (active).

Consider `O=C(NC(=S)N1CCN(C/C=C/c2ccccc2)CC1)c1ccc(F)cc1`, for which the potentiation is 260% (active).

In the case of `CCc1ccc(-c2c(C)sc(NC(C)=O)c2C(N)=O)cc1`, the result was inactive.

For `CCOc1ccccc1NC(=O)C1CCCN(S(=O)(=O)c2ccccc2)C1` (stereo not given), the outcome was inactive.

For `Cc1ccccc1OC(=O)n1c(=S)oc2cc(Cl)ccc21`, the potentiation was 157% (active).

Regarding `N#C/C=C1/NC(=O)c2ccccc2S1`, the potentiation is 166% (active).

For the compound `O=C(NC(=S)N(CC1CCC1)CC1CCCO1)c1cccc([N+](=O)[O-])c1` (stereo not given), the potentiation was 216% (active).

In the case of `CSC(C(=O)c1cc2ccccc2o1)c1ccccc1` (stereo not given), the result was inactive.

`O=C(NNC(=S)NC(=O)c1ccco1)c1ccc(F)cc1`: the potentiation is 232% (active).

On to `COc1cccc(-c2c(NC(=O)c3ccco3)n(-c3ccc(C)cc3)nc(C)c2=O)c1`, for which the result was inactive.

`Clc1ccc(C(c2ccccc2)N2CCNCC2)cc1` (stereo not given): the result was inactive.

On to `CN(c1ccccc1)S(=O)(=O)c1ccc(NC(=O)c2nc(S(C)(=O)=O)ncc2Cl)cc1`, for which the result was inactive.

As for `Cc1ccc2nc(SCC(=O)N3CCN(C(=O)c4ccco4)CC3)[nH]c2c1`, the outcome was inactive.

Turning to `CC(C)(C)NC(=O)C(=O)NNC(=O)c1ccc(C(C)(C)C)cc1`, the potentiation was 352% (active).

On to `CCCCCNC(=O)Cn1c(=O)c2c(ncn2CC(C)C)n(Cc2ccccc2)c1=O`, for which the result was inactive.

As to `N#C/C(=C\c1ccc(-c2ccccc2[N+](=O)[O-])o1)C(=O)Nc1nc(-c2cccs2)cs1`, the potentiation was 224% (active).

As for `CC1=C(C)/C(=N\OS(=O)(=O)c2ccccc2)C=CC1=O`, the result was inactive.

For the compound `Cc1nnc(C)n1/N=C/c1cc(Br)cc(Br)c1O`, the result was inactive.

As to `OC(CON=C1c2ccccc2-c2ccccc21)CN1CCNCC1` (stereo not given), the result was inactive.

In the case of `CC(NC(=O)CS(=O)(=O)c1ccccc1)c1ccccc1` (stereo not given), the outcome was inactive.

Take `Fc1ccccc1Nc1nc(Cl)nc(Cl)n1`: the result was inactive.

In the case of `O=C1OCCC1Sc1nc2ccccc2c(=O)n1Cc1ccc(F)cc1` (stereo not given), the potentiation is 169% (active).

In the case of `S=c1[nH]nc(-c2ccc(Cl)cc2)n1/N=C/C=C/c1ccco1`, the outcome was inactive.

`CC(=O)N1CCN=C1SCc1ccc(F)cc1`: the potentiation is 329% (active).

As for `CCCCCCCN1N=C(C)C(C(=O)c2ccccc2)C1=O` (stereo not given), the result was inactive.

As to `O=C(O)CCSc1ncnc2sc(-c3ccccc3)cc12`, the potentiation was 220% (active).

A further assay addresses Potassium voltage-gated channel subfamily KQT member 1 (Homo sapiens) (UniProt P51787). The assay can be described thus: KCNQ1 activators by electrophysiology – IonWorks patch clamp, KCNQ1-CHO cells, orthogonal assay for KCNQ1 potentiator project, confirmation (AID 493184;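 active = current rise at least 3 SD above the untreated control mean in each of two repeat wells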). Conditions: automated patch clamp current, at 10 µM; active compounds read high. Summed up:
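assay system = KCNQ1-expressing CHO cells | medium = external bath solution at pH 7.4 | probe or stimulus = 2,000 ms depolarization, -90 to +40 mV | compound dosing = 10 µM final, single point | measured by = automated voltage clamp, amphotericin B perforated patch | measure = percent current increase versus pre-compound level | replication = duplicates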
(The patch-clamp technique gives a direct electrical read-out from membranes.)
On to `S=c1nc(C2CCCCC2)n(-c2ccccc2)[nH]1`, for which the result was inactive.

Regarding `Cc1cccc(NC(=S)NC(=O)c2ccc(Br)o2)c1C`, the outcome was inactive.

Turning to `CC(C)CSC1=NSC2=NC(=O)/C(=C\c3cccs3)C(=N)N12`, the outcome was inactive.

As to `Cc1ccc(C2=NOC(=O)/C2=C\C=C\c2ccccc2)cc1`, the outcome was inactive.

Consider `O=C(Cn1c(C(F)(F)F)nc2ccccc21)N=Nc1c(O)[nH]c2ccc(Br)cc12`, for which the result was inactive.

For `Cc1ccccc1C(=O)c1c[nH]c(C(=O)N2CCN(c3ccccc3F)CC2)c1`, the result was inactive.

Turning to `COc1cccc(OCC(=O)NNC(=O)C(=O)Nc2cccc(C)c2)c1`, the result was inactive.

For `COC(=O)c1ccsc1NC(=O)CN1CCN(Cc2ccc3c(c2)OCO3)CC1`, the result was inactive.

In the case of `Cc1sc2nc(CN3CCOCC3)[nH]c(=S)c2c1C`, the result was inactive.

In the case of `COc1cccc(C(=O)COc2ccc(NC(=O)c3ccccc3)cc2)c1`, the outcome was inactive.

On to `CCCC(=O)Nc1cc(Cl)ccc1N1CCN(C(=O)CC)CC1`, for which the outcome was inactive.

As for `CCOC(=O)CC1=NS(=O)(=O)c2ccccc2N1`, the outcome was inactive.

On to `O=C(CSc1ccc2ccccc2n1)Nc1ccc(N2CCOCC2)cc1`, for which the result was inactive.

In the case of `CCCn1c(SCN2C(=O)c3ccccc3C2=O)nc2cc(Cl)ccc2c1=O`, the result was inactive.

For the compound `CCC1(c2ccc(Cl)cc2)NC(=S)N(c2ccc(C)c(C)c2)N1` (stereo not given), the outcome was inactive.

As for `O=C(NC(=S)N1CCN(C/C=C/c2ccccc2)CC1)c1ccc(F)cc1`, the outcome was inactive.

For `CCc1ccc(-c2c(C)sc(NC(C)=O)c2C(N)=O)cc1`, the outcome was inactive.

With `CCOc1ccccc1NC(=O)C1CCCN(S(=O)(=O)c2ccccc2)C1` (stereo not given), the result was inactive.

`Cc1ccccc1OC(=O)n1c(=S)oc2cc(Cl)ccc21`: the outcome was inactive.

In the case of `N#C/C=C1/NC(=O)c2ccccc2S1`, the result was inactive.

For the compound `O=C(NC(=S)N(CC1CCC1)CC1CCCO1)c1cccc([N+](=O)[O-])c1` (stereo not given), the outcome was inactive.

As for `CSC(C(=O)c1cc2ccccc2o1)c1ccccc1` (stereo not given), the outcome was inactive.

Take `O=C(NNC(=S)NC(=O)c1ccco1)c1ccc(F)cc1`: the outcome was inactive.

Consider `COc1cccc(-c2c(NC(=O)c3ccco3)n(-c3ccc(C)cc3)nc(C)c2=O)c1`, for which the outcome was inactive.

Consider `Clc1ccc(C(c2ccccc2)N2CCNCC2)cc1` (stereo not given), for which the outcome was inactive.

Turning to `CN(c1ccccc1)S(=O)(=O)c1ccc(NC(=O)c2nc(S(C)(=O)=O)ncc2Cl)cc1`, the outcome was inactive.

`Cc1ccc2nc(SCC(=O)N3CCN(C(=O)c4ccco4)CC3)[nH]c2c1`: the outcome was inactive.

Take `CC(C)(C)NC(=O)C(=O)NNC(=O)c1ccc(C(C)(C)C)cc1`: the outcome was inactive.

`CCCCCNC(=O)Cn1c(=O)c2c(ncn2CC(C)C)n(Cc2ccccc2)c1=O`: the result was inactive.

For `N#C/C(=C\c1ccc(-c2ccccc2[N+](=O)[O-])o1)C(=O)Nc1nc(-c2cccs2)cs1`, the outcome was inactive.

As to `CC1=C(C)/C(=N\OS(=O)(=O)c2ccccc2)C=CC1=O`, the result was inactive.

For the compound `Cc1nnc(C)n1/N=C/c1cc(Br)cc(Br)c1O`, the outcome was inactive.

Turning to `OC(CON=C1c2ccccc2-c2ccccc21)CN1CCNCC1` (stereo not given), the outcome was inactive.

In the case of `CC(NC(=O)CS(=O)(=O)c1ccccc1)c1ccccc1` (stereo not given), the outcome was inactive.

For the compound `Fc1ccccc1Nc1nc(Cl)nc(Cl)n1`, the result was inactive.

As for `O=C1OCCC1Sc1nc2ccccc2c(=O)n1Cc1ccc(F)cc1` (stereo not given), the outcome was inactive.

Take `S=c1[nH]nc(-c2ccc(Cl)cc2)n1/N=C/C=C/c1ccco1`: the result was inactive.

With `CC(=O)N1CCN=C1SCc1ccc(F)cc1`, the result was inactive.

As for `CCCCCCCN1N=C(C)C(C(=O)c2ccccc2)C1=O` (stereo not given), the outcome was inactive.

Regarding `O=C(O)CCSc1ncnc2sc(-c3ccccc3)cc12`, the result was inactive.
